Screens deposited in PubChem BioAssay by Sanford-Burnham Center for Chemical Genomics.
Compounds with a hit are over-represented: about 1.3% of the library has one in this group of screens.
Diaph act CS = counter-screen for diaphorase-based assays: diaphorase activators and chemical reducers; Diaphorase/resazurin coupled assay, resorufin fluorescence, 16 min; stronger effect = higher value; 1 = vehicle wells, 0 = NADH-free wells; AID 1229; activation factor at 20 µM; 190,000 compounds, 0.005% hits;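 active = diaphorase activity raised at least twofold by the compound at 20 µM; inactive = activation factor below 2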
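Test system: Clostridium kluyveri diaphorase, purified enzyme. Buffer or medium: 50 mM HEPES pH 7.4 buffer plus MgCl2 and Tween 20. Also added: 0.114 mM NADH and 0.1 mM resazurin, final amounts. Dosing: compound 20 µM once, DMSO 1%. Schedule: 16 min enzyme reaction, ambient temperature. Detection: fluorescence of resorufin, 544 nm excitation, 590 nm emission.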
HKDC1 inhibitor = HKDC1 (human) hexokinase inhibition; Q2TB90; recombinant HKDC1, G6PDH/diaphorase resazurin coupled fluorescence; inhibition, % at 20 µM; 340,000 compounds, 0.16% hits; AID 493160;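 active = inhibition above about 35% when tested at 20 µM, limit read from the data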;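 note: plate controls were DMSO wells with enzyme for no effect and DMSO wells lacking enzyme for full effect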
Target sequence (Q2TB90 whole entry, looked up): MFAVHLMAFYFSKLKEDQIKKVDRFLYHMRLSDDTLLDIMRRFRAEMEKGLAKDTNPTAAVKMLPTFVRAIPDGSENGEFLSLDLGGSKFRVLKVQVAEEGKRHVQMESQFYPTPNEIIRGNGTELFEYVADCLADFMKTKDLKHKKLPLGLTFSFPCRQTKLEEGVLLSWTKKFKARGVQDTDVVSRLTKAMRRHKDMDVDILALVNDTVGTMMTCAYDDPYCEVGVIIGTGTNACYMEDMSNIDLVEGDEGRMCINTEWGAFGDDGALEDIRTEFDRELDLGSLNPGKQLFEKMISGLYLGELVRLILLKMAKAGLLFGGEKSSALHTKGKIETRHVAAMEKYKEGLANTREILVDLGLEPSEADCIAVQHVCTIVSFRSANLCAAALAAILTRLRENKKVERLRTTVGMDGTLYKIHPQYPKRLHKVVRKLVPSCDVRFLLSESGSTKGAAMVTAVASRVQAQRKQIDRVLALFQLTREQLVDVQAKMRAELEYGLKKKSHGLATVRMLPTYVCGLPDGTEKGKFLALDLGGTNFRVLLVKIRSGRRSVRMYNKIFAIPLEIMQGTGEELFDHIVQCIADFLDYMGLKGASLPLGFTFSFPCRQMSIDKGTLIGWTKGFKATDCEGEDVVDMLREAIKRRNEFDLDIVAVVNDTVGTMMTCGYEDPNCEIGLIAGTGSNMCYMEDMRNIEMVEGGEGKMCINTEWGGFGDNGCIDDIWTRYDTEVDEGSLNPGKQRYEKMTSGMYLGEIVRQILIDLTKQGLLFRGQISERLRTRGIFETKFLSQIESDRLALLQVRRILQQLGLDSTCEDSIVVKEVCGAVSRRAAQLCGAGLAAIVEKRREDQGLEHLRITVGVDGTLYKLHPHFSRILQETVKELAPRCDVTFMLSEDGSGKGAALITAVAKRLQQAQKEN
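System: Recombinant HKDC1 hexokinase | Amount: HKDC1 at 5 µg/mL | Reagent: Glucose with 1 mM ATP | Doses: Single 20 µM dose | Incubation: Reaction time 90 min, room temperature, protected from light | Signal: Coupled resazurin fluorescence, excitation 525 nm, emission 613 nm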
PfG6PD inh = PfG6PD (Plasmodium falciparum) enzyme inhibition; inhibition, % at 20 µM; 350,000 compounds, 0.78% hits; PfGluPho enzyme, NADPH resazurin-diaphorase fluorescence;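 active = inhibition reaching at least a set limit at 20 µM in the primary screen, cut at about 59% in these data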;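 note: 0% = DMSO wells with substrate and 100% = DMSO wells lacking glucose-6-phosphate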
G6PDH CS = inhibits Leuconostoc G6PDH, flagging false hits in G6PDH-based assays | AID 1020 | 200,000 compounds, 0.12% hits | Purified L. mesenteroides G6PDH, diaphorase/resazurin coupled fluorescence, 45 min | inhibition, % at 5 µM; in the data active = inhibition above about 50%
Diaphorase inh = counter-screen for diaphorase-based assays: diaphorase inhibitors and chemical oxidizers. diaphorase resazurin-to-resorufin fluorescence, NADH, 16 min; bacterial (C. kluyveri) enzyme, not human. inhibition, % at 20 µM. 190,000 compounds, 0.69% hits. AID 1217;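 active = primary screen inhibition at 20 µM above a set limit, cut at about 50% in these data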;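 note: plate controls were DMSO with full reaction for no effect and wells lacking NADH for full effect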
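System: Bacterial diaphorase enzyme (C. kluyveri) | Incubation: 16-min room-temperature incubation before reading | Benchmarks: No-NADH positive control and DMSO neutral control | Measured by: Resorufin fluorescence 544/590 nm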
HKDC1 act conf2 = confirmation of human HKDC1 activators; shares compounds with HKDC1 inhibitor; recombinant HKDC1, G6PDH/diaphorase resazurin fluorescence; stronger effect = lower value; inhibition, % at 20 µM; 740 compounds, 14% hits; AID 504708;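 active = inhibition at or below a set negative limit, negative inhibition meaning the enzyme was activated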
The depositor's hits bear a star; . = no result shown.

SMILES	Diaph act CS	HKDC1 inhibitor	PfG6PD inh	G6PDH CS	Diaphorase inh	HKDC1 act conf2
COc1ccc(N(CCCN2C(=O)c3cccc4cccc(c34)C2=O)C(=O)c2cccnc2)cc1	0.4	36*	8	8	58*	23
COc1ccc(CC(=O)N(Cc2ccccc2)c2ccc(C)cc2)cc1S(=O)(=O)N1CCOCC1	.	33	9	.	.	-30
CC(CCc1ccccc1)NC(=O)C(Cc1ccccc1)NC(N)=O (stereo not drawn)	.	-6	-7	.	.	.
O=C(/C=C/c1ccc(Br)cc1)NC(=S)Nc1ccc(S(=O)(=O)Nc2nccs2)cc1	0.8	30	3	-22	17	40
CCO[C@H]1OC(C(N)=O)=C[C@@H](c2ccc(Br)cc2)[C@@H]1CCCO	0.8	-1	-11	11	18	.
O=C1CCCc2cc3c(cc21)CC1(C3)Cc2cc3c(cc2C1)C(=O)CCC3	.	3	-3	.	.	.
O=C(CCc1ccccc1)NCC(=O)N/N=C/c1ccc(O)cc1O	.	-43	-27	.	.	-6
O=C(CSc1nnc(SCC(=O)c2ccco2)s1)c1ccco1	1	3	1	4	3	.
O=[N+]([O-])c1ccc(NN=Cc2ccc(O)cc2O)nc1	.	37*	4	.	.	51
COc1ccccc1C(CNC(=O)CCNS(=O)(=O)c1ccc(Br)cc1)N1CCCC1 (stereo not drawn)	.	-10	-4	.	.	.
N#CC(C#N)=C1C=CC=CN1/C(=C\c1ccco1)C(=O)c1ccccc1	0.8	22	33	-7	22	.
O=C(CSc1nnc(CCCN2C(=O)c3cccc4cccc(c34)C2=O)n1-c1ccccc1)NCCCO	0.6	29	13	-2	44	.
Cc1nc2sc3c(NCc4ccco4)ncnc3c2c2c1COC(C)(C)C2	0.3	35*	62*	3	66*	37
Cc1ccc(C)c(-n2c3nc(=O)[nH]c(=O)c-3cc3cc([N+](=O)[O-])ccc32)c1	0.3	47*	48	33	67*	39
O=C(N/N=C/c1cc2c(cc1Cl)OCO2)c1ccccn1	.	-3	-3	.	.	.
O=C(CC1Nc2cccc3cccc(c23)NC1=O)Nc1ccccc1 (stereo not drawn)	0.6	16	31	3	36	.
CCOC(=O)Cn1c2ccc(F)cc2c2nc(C)sc21	0.8	-62	23	7	15	-37*
COc1ccc(-c2cc(C(=O)NNC(=S)NC(=O)c3c(-c4ccccc4)noc3C)[nH]n2)cc1	0.7	-46	-55	-9	34	-50*
O=C(O)CSc1cc(NS(=O)(=O)c2ccc(Br)cc2)c2ccccc2c1O	.	59*	100*	.	.	37
CCN1C(=O)[C@H]2[C@@H](c3ccc(OC)cc3)N[C@]3(CCCN(Cc4ccc(F)cc4)C3=O)[C@H]2C1=O	.	.	-11	.	.	.
CC(=O)N(Cc1ccc(F)cc1)c1cccc(C)c1C	0.9	4	-10	19	14	.
O=C1NC(=S)S/C1=C\C=C\c1ccc([N+](=O)[O-])o1	.	38*	34	.	.	19
O=C(c1c[nH]c(C(=O)C(Cl)(Cl)Cl)c1)c1c(F)cccc1F	.	38*	-1	.	.	14
COc1ccc(-c2nc3c(c(=O)n(C)c(=O)n3C)n2CC2CC(c3ccccc3)=NO2)cc1OC (stereo not drawn)	.	-48	-51	.	.	-33*
COc1ccc(Oc2cc(C)nc(Cl)n2)nn1	1.2	-78	-4	-8	-15	-15
SMILES	Diaph act CS	HKDC1 inhibitor	PfG6PD inh	G6PDH CS	Diaphorase inh	HKDC1 act conf2
COc1ccc2oc(C(=O)NCCN3CCOCC3)c(C)c2c1OC	.	0	19	.	.	.
Cc1cc(C(=O)CCl)c(C)n1CCc1ccc(Cl)cc1	0.9	39*	17	-1	14	10
Cc1cc2oc(=O)cc(-c3ccccc3)c2c(C)c1-c1ccc(C#N)cc1	.	-3	-6	.	.	.
O=[N+]([O-])c1ccc2c(c1)Cc1cc(F)ccc1-2	.	-7	-2	.	.	.
NC(=O)Cn1ccc(O)c(Cc2ccc(Cl)cc2Cl)c1=O	.	-5	2	.	.	.
COc1ccc(NC(=O)CCC(=O)N2CCCC2)c([N+](=O)[O-])c1	.	-6	15	.	.	.
Cc1ccc(C)c(NC(=O)CN(C)C(C)C(=O)N2CC(C)CC(C)C2)c1 (stereo not drawn)	.	-1	-5	.	.	.
CCN1CCN(CC(=O)n2c3c(c4ccccc42)CC(C)CC3)CC1 (stereo not drawn)	0.9	-7	24	-38	11	.
CCc1ccc(-c2cc(C)no2)cc1S(=O)(=O)N1CCN(c2cc(C)ccc2C)CC1	.	-1	12	.	.	.
Cc1nc([N+](=O)[O-])c(Br)n1Cc1ccc(Cl)c(Cl)c1	0.9	35	6	4	9	54
O=C(O)c1ccc2c(=O)n(-c3ccccc3)c(=S)[nH]c2c1	.	84*	29	.	.	-2
COc1ccc(CN2C=C3C(=O)C(C)(OC(=O)CCc4ccccc4)C(=O)C=C3C=C2c2ccc(C#N)cc2)cc1 (stereo not drawn)	.	30	52	.	.	.
Oc1ccc(O)c(Cc2nc3ccccc3s2)c1	1	45*	17	-2	-4	37
CC(=NNC(=S)N1CC2CCC(CC2)C1)c1cnccn1	.	-47	33	.	.	-31
O=C(N/N=C/c1cn(-c2ccccc2)nc1-c1cccs1)c1ccncc1	0.9	-5	-14	-3	10	.
Cn1c(=O)n(C)c2cc3[nH]cnc3cc21	.	1	4	.	.	.
CC(=O)c1c(NCc2ccccc2)nc(=O)n(-c2ccccc2)c1C	0.9	5	-16	3	9	.
O=C(COc1ccc2ccc(=O)oc2c1)Nc1cccc(S(=O)(=O)N2CCCCC2)c1	.	-4	-5	.	.	.
COc1ccc(OC)c2[nH]c(=O)c(CCNC(=O)c3cc4ccccc4o3)cc12	0.4	38*	23	-37	58*	60
O/N=C\c1cnc(N2CCN(c3ccccc3)CC2)s1	.	1	1	.	.	.
O=c1nc(/C=C/c2cc([N+](=O)[O-])ccc2Cl)cc(C(F)(F)F)[nH]1	0.9	30	13	7	8	17
NS(=O)(=O)c1ccc(N=Nc2c(=O)[nH]n3c(=O)c4c([nH]c23)CCCC4)cc1	0.6	40*	26	30	45	72
Cc1cc(C)cc(-n2c(N)c(C(=O)Nc3c(C)n(C)n(-c4ccccc4)c3=O)c3nc4ccccc4nc32)c1	0.9	38*	14	10	12	-33
O=c1cc(O)c2sc(Nc3ccc(Cl)c(F)c3)nc2[nH]1	.	39*	30	.	.	-8
O=C(CCl)N(c1ccc(Cl)cc1)c1c[nH]c2ccccc12	1	41*	18	-4	0	6
COc1ccc2c(c1)c(=O)oc1c(C)c(OCc3cc(C(=O)O)oc3C)ccc12	0.5	79*	-17	4	47	11
CC(=NNC(=S)N(Cc1ccccn1)Cc1ccccn1)c1cnccn1	.	-38	20	.	.	.
O=C1C(Cl)=C(N2CCN(c3ccccc3[N+](=O)[O-])CC2)C(=O)c2ccccc21	0.6	40*	17	42	40	-9
